Assay type in all cases: functional
Assay [1] relates to Mus musculus. In words: Activity expressed as percent inhibition of anti-TNP IgM level in TNP-LPS immunized mice, at a dose of 10 mg/kg perorally. The note with it: route oral. Put shortly: (§1)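 Female (C57BL/6 × DBA/2)F1 mice, 6 weeks old, immunized i.v. with TNP-LPS on day 0, then randomized (7/group). Compound given orally on days 0 and 1. Serum taken on day 4 and anti-TNP IgM measured by ELISA. Result given as % inhibition of IgM level versus control, with significance by Student's t-test.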

Assay [2] relates to Mus musculus. In words: Antinephritic activity against Graft-Versus-Host Disease (GVHD) induced (C57BL/6DBA/2)F1 mice at a dose of 32 mg/kg administered perorally. The note with it: route oral. Put shortly: (§2)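 Chronic GVHD induced in 6-week-old female (C57BL/6 × DBA/2)F1 mice by two injections of DBA/2 spleen cells (5 × 10⁷ each), given 5 days apart. Oral dosing once daily for 8 weeks, starting 3 days after the second injection. Urinary albumin measured after the last dose by single radial immunodiffusion with rabbit anti-mouse albumin antiserum. 10 mice/group; % inhibition of proteinuria; Student's t-test.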

In assay [3] the test system is Mus musculus. Put plainly: Activity was expressed as percent inhibition of anti-TNP IgM level in TNP-LPS immunized mice, at a dose of 0.1 mg/kg perorally. The note with it: route oral. In short, it runs like this: as §1
The test system of assay [4] is Mus musculus. In words: Antinephritic activity against Graft-Versus-Host Disease (GVHD) induced (C57BL/6DBA/2) F1 mice at a dose of 32 mg/kg administered perorally. The note with it: route oral. In short, it runs like this:
as §2

In assay [5] the test system is Mus musculus. Put plainly: Activity was expressed as percent inhibition of anti-TNP IgM level in TNP-LPS immunized mice, at a dose of 1 mg/kg perorally. The note with it: route oral. In short, it runs like this:
as §1

For assay [6], the system named is Mus musculus. Put plainly: Inhibition of histological score (Nephritis in the kidneys) in the autoimmune diseased MRL/l mice at a dose of 0.32 mg/kg administered perorally. The note with it: route oral.
Assay [7] has as its system Mus musculus. Put plainly: Inhibition of histological score (Nephritis in the kidneys) in the autoimmune diseased MRL/l mice at a dose of 1 mg/Kg administered perorally. The note with it: po.
Assay [8] relates to Mus musculus. Put plainly: Inhibition of histological score (Nephritis in the kidneys) in the autoimmune diseased MRL/l mice at a dose of 3.2 mg/Kg administered perorally. The note with it: po.
Assay [9] concerns Mus musculus. Put plainly: Activity was expressed as percent inhibition of anti-TNP IgM level in TNP-LPS immunized mice, at a dose of 100 mg/kg perorally. The note with it: route oral. In short, it runs like this:
as §1

The subject of assay [10] is Mus musculus. In words: Inhibition of anti-DNA antibody in autoimmune diseased MRL/I mice at a dose of 3.2 mg/kg administered perorally. The note with it: route oral.
In assay [11] the test system is Mus musculus. In words: Inhibition of anti-DNA antibody in autoimmune diseased MRL/I mice at a dose of 1 mg/kg administered perorally. The note with it: route oral.
In assay [12] the test system is Mus musculus. Put plainly: Inhibition of anti-DNA antibody in autoimmune diseased MRL/I mice at a dose of 0.32 mg/Kg administered perorally. The note with it: po.
The subject of assay [13] is Mus musculus. Put plainly: Activity was expressed as percent inhibition of anti-TNP IgM level in TNP-LPS immunized mice, at a dose of 0.01 mg/kg perorally. The note with it: route oral. In short, it runs like this:
as §1

Structures are written as SMILES.

On to `Cc1ccc2c(c1)C(=O)/C(=C(\S)N(C)c1ccccc1)C(=O)N2C`, for which the inhibition in vivo at 10 mg/kg in assay [1] amounted to 20%.
For the compound `C=CCN(C(=S)c1c(O)c2cc(Cl)ccc2n(C)c1=O)c1ccccc1`, the inhibition in vivo at 32 mg/kg in assay [2] stood at 96%.
As for `CSc1ccc2c(c1)c(O)c(C(=O)N(C)c1ccccc1)c(=O)n2C`, the inhibition in vivo at 10 mg/kg in [1] turned out to be 67%. For the same compound, in assay [3], the inhibition in vivo at 0.1 mg/kg turned out to be 18%. Further, in [4], the inhibition in vivo at 32 mg/kg came to 100%. Besides, in assay [5], the inhibition in vivo at 1 mg/kg was found to be 50%.
As for `CN1C(=O)/C(=C(/S)N(C)c2ccc(Br)cc2)C(=O)c2cc(Cl)ccc21`, the inhibition in vivo at 10 mg/kg in [1] turned out to be 50%.
On the same count and under the same terms, as for `CN1C(=O)/C(=C(/S)N(C)c2ccc(Cl)cc2)C(=O)c2cc(Cl)ccc21`, the figure is 47%; as for `CN1C(=O)/C(=C(/S)N(C)c2ccc(OC(F)(F)F)cc2)C(=O)c2cc(Cl)ccc21`, 39%.
As to `CSc1ccc2c(c1)c(O)c(S(=O)(=O)N(C)c1ccccc1)c(=O)n2C`, the inhibition in vivo at 32 mg/kg in [2] was found to be 53%.
On to `Cc1cc(Cl)cc2c1N(C)C(=O)/C(=C(/S)N(C)c1ccccc1)C2=O`, for which the inhibition in vivo at 10 mg/kg in assay [1] is 17%.
Turning to `CN1C(=O)/C(=C(/S)N(C)c2ccc(F)cc2)C(=O)c2cc(Cl)ccc21`, the inhibition in vivo at 10 mg/kg in assay [1] is 54%.
For the compound `CSc1ccc2c(c1)c(O)c(C(=S)N(C)c1ccccc1)c(=O)n2C`, the inhibition in vivo at 10 mg/kg in [1] amounted to 32%. In addition, the inhibition in vivo at 32 mg/kg in [2] stood at 99%.
For the compound `Cc1ccc(N(C)/C(S)=C2/C(=O)c3cc(Cl)ccc3N(C)C2=O)cc1`, the inhibition in vivo at 10 mg/kg in assay [1] was found to be 23%.
For `CN1C(=O)/C(=C(/S)N(C)c2ccccc2)C(=O)c2cc(OC(F)(F)F)ccc21`, the inhibition in vivo at 10 mg/kg in [1] came to 19%.
For the compound `CN1C(=O)/C(=C(/S)N(C)c2ccccc2)C(=O)c2ccc(Cl)cc21`, in assay [2], the inhibition in vivo at 32 mg/kg was -23%.
With `CSc1ccc2c(c1)c(=O)c(C(=S)N(C)c1ccccc1)c(S)n2C`, the inhibition in vivo at 32 mg/kg in [2] turned out to be 37%.
On to `CN1C(=O)/C(=C(/S)N(C)c2cccc(Cl)c2)C(=O)c2cc(Cl)ccc21`, for which the inhibition in vivo at 10 mg/kg in assay [1] was 63%.
Still for that read-out and setting: as for `Cn1c(=O)c(C(=S)N(c2ccccc2)C(C)(C)C)c(O)c2cc(Cl)ccc21`, the figure is 11%; as for `COCCCN(/C(S)=C1/C(=O)c2cc(Cl)ccc2N(C)C1=O)c1ccccc1`, 31%; as for `Cn1c(=O)c(/C(S)=N/c2ccccc2)c(O)c2cc(Cl)ccc21`, 38%.
For `COc1ccc(N(C)/C(S)=C2/C(=O)c3cc(Cl)ccc3N(C)C2=O)cc1`, the inhibition in vivo at 10 mg/kg in assay [1] worked out at 45%. The inhibition in vivo at 32 mg/kg in [2] worked out at 97%.
Consider `COc1ccc2c(c1)c(O)c(C(=S)N(C)c1ccccc1)c(=O)n2C`, for which, in [1], the inhibition in vivo at 10 mg/kg was 31%. Moreover, the inhibition in vivo at 32 mg/kg in [2] was found to be 99%.
As for `CN1C(=O)/C(=C(/S)N(C)c2ccccc2)C(=O)c2cc(-n3cccc3)ccc21`, in [1], the inhibition in vivo at 10 mg/kg is -10%.
Still for that read-out and setting: the same measure for `CN1C(=O)/C(=C(/S)N(C)c2ccc(F)c(F)c2)C(=O)c2cc(Cl)ccc21`: 62%; for `CN1C(=O)/C(=C(/S)N(C)c2cccs2)C(=O)c2cc(Cl)ccc21`: 19%.
In the case of `CN1C(=O)/C(=C(/S)N(C)c2ccccc2)C(=O)c2ccccc21`, the inhibition in vivo at 32 mg/kg in assay [2] was found to be 85%.
On the same count and under the same terms, as for `CSc1ccc(N(C)C(=O)c2c(O)c3cc(SC)ccc3n(C)c2=O)cc1`, the figure is 87%; as for `CS/C(=N\c1ccccc1)c1c(O)c2cc(SC)ccc2n(C)c1=O`, 84%.
With `COc1cccc(N(C)/C(S)=C2/C(=O)c3cc(Cl)ccc3N(C)C2=O)c1`, the inhibition in vivo at 10 mg/kg in assay [1] was found to be 30%. Besides, in assay [2], the inhibition in vivo at 32 mg/kg was 74%.
For the compound `CN1C(=O)/C(=C(/S)N(C)c2cccc(C(F)(F)F)c2)C(=O)c2cc(Cl)ccc21`, the inhibition in vivo at 10 mg/kg in [1] worked out at 29%.
As to `CN1C(=O)/C(=C(/S)N(C)c2ccccc2)C(=O)c2cc(Br)ccc21`, the inhibition in vivo at 10 mg/kg in assay [1] was found to be 56%. The inhibition in vivo at 32 mg/kg in assay [2] worked out at 98%.
As for `CN1C(=O)/C(=C(/S)N(C)c2ccccc2)C(=O)c2cc(Cl)ccc21`, the inhibition in vivo at 10 mg/kg in assay [1] is 64%. Further, in assay [2], the inhibition in vivo at 32 mg/kg worked out at 100%. The inhibition in vivo at 0.1 mg/kg in [3] came out at 22%. Also, the inhibition in vivo at 0.32 mg/kg worked out at 67% in assay [6] and 52% in assay [12]. The values for the inhibition in vivo at 1 mg/kg in [7], in assay [11] and in assay [5] were 85%, 73% and 33%, respectively. In addition, the inhibition in vivo at 3.2 mg/kg in assay [8] came out at 85%; in assay [10] it was 83%. Besides, the inhibition in vivo at 100 mg/kg in [9] was determined as 77%. Moreover, the inhibition in vivo at 0.01 mg/kg in [13] was -3%.
Turning to `CSCCN(C(=O)c1c(O)c2cc(SC)ccc2n(C)c1=O)c1ccccc1`, the inhibition in vivo at 32 mg/kg in [2] is 65%.
The same measure, in the same setting: as for `CSc1ccc2c(c1)c(=O)c(C(=O)N(C)c1ccccc1)c(S)n2C`, the figure is 96%.
As for `CN(C(=O)c1c(O)c2ccccc2n(C)c1=O)c1ccccc1` [ROQUINIMEX], in [1], the inhibition in vivo at 10 mg/kg was found to be 41%. In addition, the inhibition in vivo at 100 mg/kg in assay [9] amounted to 49%. Moreover, the inhibition in vivo at 1 mg/kg in assay [5] worked out at 13%.

Values taken from ChEMBL document CHEMBL1134902, “Quinoline-3-carbothioamides and related compounds as novel immunomodulating agents” (2002).
